Screening results (PubChem)
IEC-6 cytotox: IEC-6 cytotoxicity, counter-screen for KLF5 inhibitors | luminescence viability | inhibition, % at 5 µM | actives 0.78% (n = 290,000) | AID 1825; in the data active = inhibition above about 22%;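 also: 0% = plate median of test compound wells and 100% = cytotoxic reference compound wells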
b-catenin transl: modulators of beta-catenin nuclear translocation | HeLa beta-catenin nuclear translocation, immunofluorescence imaging | nuclear translocation activity, % at 5 µM | actives 0.3% (n = 190,000);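 active = nuclear translocation activity above 50% at 5 µM, with a well cell count of 50 or more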;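 also: per-cell ratio of nuclear to cytoplasmic median beta-catenin stain intensity; plate controls were DMSO negative control for no effect and GSK-3 inhibitor IX positive control for full effect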
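Test system: human HeLa cell line; Doses: 5 µM primary, 0.02–20 µM confirmation; Incubation: 24 h compound exposure, 37°C; Detection: beta-catenin immunofluorescence imaging with DAPI; Read-out: beta-catenin nuclear/cytoplasmic ratio, % activation.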
KLF5 inhibitor: inhibitors of KLF5 expression. AID 1700. actives 0.23% (n = 290,000). inhibition, % at 5 µM. DLD-1 KLF5 promoter-luciferase reporter, luminescence;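 active = inhibition above a per-plate limit of that plate's mean compound inhibition plus 3 SD, cut at about 60% in these data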;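 also: 0% = DMSO wells and 100% = LY294002 at 200 µM; higher means less KLF5 promoter-driven luciferase light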
MT stabilizer: microtubule stabilization, imaging screen; HeLa tubulin immunostaining HCS, 24 h; share of cells brighter than vehicle mean+2SD; % tubulin-high responders, % at 10 µM; actives 0.83% (n = 200,000); AID 2205;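 active = plate Z-score above 3 for both tubulin-high and condensed-nucleus cell shares, with cell loss under 80%, at 10 µM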;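 also: anti alpha tubulin signal scored within the nucleus-defined area of each cell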
Ba/F3 V617F tox: loss of viability in JAK2V617F-driven Ba/F3 cells. actives 1.1% (n = 220,000). inhibition, % at 5.6 µM. Ba/F3 EpoR-JAK2V617F viability, ATP luminescence. AID 1446;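 active = inhibition above the campaign mean plus 3 SD over all tested compounds, cut at about 24% in these data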;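 also: cytokine-independent growth of Ba/F3 cells driven by EpoR plus mutant JAK2; 0% = DMSO-treated cells and 100% = JAK inhibitor I control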
BaF3 parental: parental Ba/F3 viability inhibition as JAK2V617F counter-screen. CellTiter-Glo ATP luminescence. inhibition, % at 5.6 µM. actives 1.1% (n = 220,000);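 active = inhibition above a per-campaign cutoff, the mean inhibition of all tested compounds plus 3 SD, cut at about 27% in these data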;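 also: 0% = DMSO wells and 100% = JAK Inhibitor I control wells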
Starred values were filed as active, the others as inactive; i = inactive; x = not tested or not shown. A selection: hits, their analogues and other compounds. The true share with any hit is near 2.1%.

SMILES	IEC-6 cytotox	b-catenin transl	KLF5 inhibitor	MT stabilizer	Ba/F3 V617F tox	BaF3 parental
CCCOc1ccc(/C=N/Nc2cc(N3CCOCC3)ncn2)c(O)c1	-2.1	x	79.3*	x	x	x
Cc1onc(-c2ccccc2Cl)c1C(=O)N1CCN(c2cccc(Cl)c2)CC1	x	x	x	20.2*	x	x
Cc1ccc(NC(=O)CN2C(=O)S/C(=C/c3ccncc3)C2=O)cc1	1.7	x	-22.5	x	x	x
CCc1ccc(/C=N/NC(=O)c2cc(-c3ccncc3)nc3ccccc23)s1	9.1	66.1*	2.0	9.4	-4.1	6.5
CCn1c(COc2ccc(C)cc2)nnc1SCC(=O)NCc1ccco1	-7.8	0.7	-28.6	3.9	-3.2	-0.9
CCOC(=O)c1sc(NC(=O)Nc2cccc(Cl)c2)cc1C	0.5	1.4	-137.4	4.5	1.4	43.0*
CC[n+]1c(/C=C2\C=C(C)CC(C)(C)C2)sc2ccccc21	-0.8	8.2	-35.8	4.0	56.2*	60.1*
O=C(O)C1C2CCC(CC2)C1C(=O)N1CCN(Cc2ccc(F)cc2)CC1 (centres undefined)	3.0	x	4.5	x	x	x
Cc1ccccc1OCc1n(CC(=O)OC2CC(C)CCC2C(C)C)c2ccccc2[n+]1C (centres undefined)	-4.2	12.9	-12.1	87.2	100.7*	79.8*
CCOc1ccc(Nc2nc(Cc3nnc(SCC(=O)NCc4ccco4)n3CC)cs2)cc1	-7.4	148.0*	-31.6	16.5	4.7	6.1
Cc1cc(N2CCN(c3nc4ccccc4s3)CC2)n2ncnc2n1	5.2	1.2	-25.0	2.2	44.1*	47.6*
CCOC(=O)C(C)NC(=O)CCc1nnc2ccc(N3CCCCC3)nn12 (centres undefined)	-0.4	x	-6.8	x	x	x
Cc1nn(C)c(C)c1CCC(=O)N1CCCC(N2CCN(c3ccc(F)cc3)CC2)C1 (centres undefined)	0.2	x	-7.3	x	x	x
C[n+]1c(/C=C/c2ccc3c(c2)OCO3)ccc2ccccc21	3.0	3.8	-28.4	5.3	41.3*	33.4*
CCOC(=O)c1nc(N/N=C/c2ccccc2)sc1Br	-9.7	x	-86.6	x	x	x
Cc1csc(NC(=O)CCNS(=O)(=O)c2ccc3c(c2)c(=O)n(C)c(=O)n3C)n1	-7.3	0.9	-16.4	3.4	-1.8	94.4*
Nn1c(SCc2cccc(F)c2)nnc1-c1ccncc1	-3.6	0.3	-5.4	x	-2.5	4.0
CCCCC(=O)N(CCOC)c1nnc(-c2ccccc2C)s1	2.6	0.4	-13.8	1.8	0.4	-0.7
CSCCC(NC(=O)/C(=C/c1ccc(F)cc1)NC(C)=O)C(=O)O (centres undefined)	-2.2	-6.0	-2.0	2.4	-1.3	5.1
CCOc1ccc(N(C)S(=O)(=O)c2cc(-c3cc(C)no3)ccc2C(C)C)cc1	1.1	x	-15.6	x	x	x
O=C(NCCCN1CCOCC1)c1ccccc1	-2.5	-1.6	-9.9	0.9	-3.2	39.5*
O=[N+]([O-])c1ccc(C[n+]2cc(-c3ccccc3)n3c2CCCCC3)cc1	-0.5	0.4	9.9	3.2	-2.6	10.5
O=C1C2C3C=CC(C3)C2C(=O)N1CCCCCCN1C(=O)C2C3C=CC(C3)C2C1=O (centres undefined)	-4.5	-1.6	-43.3	1.7	-0.4	7.4
COc1ccc(-n2cc(-c3ccc(OC(F)F)cc3)[n+]3c2CCCCC3)cc1	10.5	-2.1	6.3	1.3	71.8*	64.2*
COCCCN(Cc1ccco1)C(=O)c1cc2c(s1)-c1ccc(Cl)cc1S(=O)(=O)C2	-3.4	x	4.7	x	x	x
SMILES	IEC-6 cytotox	b-catenin transl	KLF5 inhibitor	MT stabilizer	Ba/F3 V617F tox	BaF3 parental
COc1ccccc1NC(=O)c1ccc(-c2ccc(Br)cc2)o1	1.2	2.3	17.9	38.6*	-0.7	3.6
CCOC(=O)c1c(NC(=O)c2ccccc2N(C)S(=O)(=O)c2ccccc2)sc2c1CCCC2	10.9	60.5*	-6.3	12.6*	2.8	4.9
CCc1ccc2c(c1)[C@H]1OCC[C@H]1[C@@H](c1cccs1)N2	8.9	16.0	-11.7	2.2	19.4	40.8*
CCn1nc(C(=O)N2CCc3ccccc3C2)c2ccccc2c1=O	1.4	0.4	7.9	16.2*	-2.5	-2.7
Cc1ccc(F)c(CNC(=O)C2CCC(=O)N(CCCN3CCCC3=O)C2)c1F (centres undefined)	-1.8	x	-16.1	x	x	x
CCOc1ccc(S(=O)(=O)N2c3ccccc3CC2C)cc1 (centres undefined)	67.0*	162.6*	54.5	16.7*	77.0*	75.6*
Cc1cc2c(cc(C(=O)OCC(=O)NCc3ccco3)n2C)s1	11.5	43.9	15.9	50.9*	-4.6	-4.4
Cc1c(NC(=S)NC(=O)c2ccco2)c(=O)n(-c2ccccc2)n1C	4.0	-2.6	9.8	1.5	-3.6	4.0
O=C(N/N=C/c1cccc(O)c1)c1ccc2c(c1)OCCO2	8.0	x	41.2	x	x	x
COc1cc2c(C(=O)N3CCN(c4cccc(Cl)c4)CC3)cn(C)c(=O)c2cc1OC	4.1	x	-16.6	31.4	-1.2	1.4
Nc1ccccc1C#Cc1ccccc1	0.5	x	-108.9	2.5	13.6	35.3*
C/C(=N\NC(=O)COc1cc(C)cc(C)c1)c1cccc(NC(=O)C2CCC2)c1	6.7	x	1.4	x	x	x
CCOC(=O)Nc1ccc2c(c1)N(C(=O)OC)c1ccccc1CC2	2.6	15.8	20.9	34.3*	0.1	2.8
CC(=O)Nc1ccc(C(=O)n2cnc3cc(C)c(C)cc32)cc1	2.5	x	0.2	1.0	-0.2	3.5
O=C(CNc1ccccc1)N/N=C/c1c[nH]c2ccccc12	-0.1	18.9	-2.7	16.0*	-3.0	-0.3
CCn1cc(/C=C(\NC(=O)c2ccccc2)C(=O)NCCCN2CCOCC2)c2ccccc21	5.1	x	-34.7	x	x	x
Cc1ccc(C(OCC(C)(C)C[N+](C)(C)C)c2ccccc2)cc1 (centres undefined)	-1.4	-1.0	-50.6	4.3	27.1*	58.1*
CC(C)N1CCC(N2CCN(Cc3nc4ccccc4s3)CC2CCO)CC1 (centres undefined)	-3.4	3.0	-6.2	x	-0.7	4.4
CN(C)S(=O)(=O)c1cccc(-c2nnc(SCC(=O)NCCCCCC(=O)O)n2-c2ccc(F)cc2)c1	-4.8	1.7	-16.5	1.1	3.6	4.6
O=C(CNc1n[nH]c(=O)[nH]c1=O)N/N=C/C=C/c1ccccc1	0.0	0.1	-11.9	x	-1.4	-0.3
CC1=CC(C)(C)[N+](C)(C)c2ccc(C)cc21	-0.5	0.6	-17.8	3.5	29.4*	42.0*
CCn1nc(C)c(CN2CCCCC2C(=O)Nc2ccc(Oc3cccnc3)cc2)c1C (centres undefined)	-6.0	x	-22.9	x	x	x
